Results: ChEMBL document CHEMBL5252513, “Identification of a Benzoisoxazoloazepine Inhibitor (CPI-0610) of the Bromodomain and Extra-Terminal (BET) Family as a Candidate for Human Clinical Trials” (J Med Chem, 2016)
Active and inactive are the calls of the source. The rule behind the calls is not given here.

Assays:
[1] = target: T1, Bromodomain-containing protein 4 (Homo sapiens, UniProt O60885); experiment: Inhibition of BRD4 BD1 (unknown origin) using biotinylated ligand incubated for 60 mins by TR-FRET assay
[2] = Toxicity against BALB/c mouse plasma xenografted with human MV4-11 cells assessed as body weight loss at 2 mg/kg,iv BIW in presence of at 10 mg/kg,sc BID for 28 days; type: organism-based; details: in vivo, 672 h, time 28 day
Summary of the method: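 MV-4-11 acute myeloid leukemia mouse xenograft; BET inhibitor given subcutaneously 10 mg/kg twice daily, doxorubicin 2 mg/kg IV twice weekly, alone or combined, for 28 days; body weight change (%) tracked over treatment against vehicle.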

MV4-11 [3] = experiment: Antitumor activity against human MV4-11 cells xenografted in BALB/c mouse assessed as slower tumor regrowth after drug therapy removal at 2 mg/kg,iv BIW in presence of at 10 mg/kg,sc BID for 28 days and measured after 28 days; type: functional, organism-based; details: time 28.0 day
MV4-11 [4] = experiment: Antitumor activity against human MV4-11 cells xenografted in BALB/c mouse assessed as complete tumor growth inhibition at 2 mg/kg,iv BIW in presence of at 10 mg/kg,sc BID for 28 days; type: functional, organism-based; details: time 28.0 day
MV4-11 [5] = experiment: Antitumor activity against human MV4-11 cells xenografted in BALB/c mouse assessed as modest tumor growth inhibition at 2 mg/kg,iv BIW for 28 days; type: functional, organism-based; details: time 28.0 day
[6] = AUC (0 to infinity) in rat at 5 mg/kg,po; type: ADME, organism-based; parameters: dose 5 mg/kg, route po; details: in vivo
[7] = Intrinsic clearance in dog liver microsomes; type: ADME, Canis lupus familiaris, Microsome; details: read-out: CLH
[8] = Cmax in rat at 5 mg/kg,po; type: ADME, organism-based; parameters: dose 5 mg/kg, route po; details: in vivo
[9] = Tmax in rat at 5 mg/kg,po; type: ADME, organism-based; details: in vivo
[10] = Oral bioavailability in rat at 5 mg/kg; type: ADME, organism-based; details: in vivo
[11] = Half life in rat plasma at 1 mg/kg,iv; type: ADME, organism-based
[12] = Protein binding in mouse plasma; type: ADME, cell-free; details: read-out: PPB (converted)
[13] = Unbound AUC in rat at 5 mg/kg,po; type: ADME, organism-based; details: in vivo
[14] = Protein binding in rat plasma; type: ADME, cell-free; details: read-out: PPB (converted)
[15] = Clearance in rat assessed as liver blood flow at 1 mg/kg,iv; type: ADME, organism-based; details: in vivo
[16] = target: T1, Bromodomain-containing protein 4; experiment: Inhibition of BRD4 BD1 in human MV4-11 cells assessed as reduction of MYC RNA expression after 4 hrs by PCR analysis; type: cell-based
[17] = Intrinsic clearance in rat liver microsomes; type: ADME, Microsome
[18] = Volume of distribution at steady state in rat at 1 mg/kg,iv; type: ADME, organism-based; details: in vivo, read-out: Vdss
[19] = Intrinsic clearance in mouse liver microsomes; type: ADME, Microsome; details: read-out: CLH
[20] = Intrinsic clearance in human liver microsomes; type: ADME, Microsome; details: read-out: CLH
[21] = Protein binding in dog plasma; type: ADME, cell-free, Canis lupus familiaris; details: read-out: PPB (converted)
[22] = Unbound clearance in rat at 1 mg/kg,iv; type: ADME, organism-based; details: in vivo
[23] = Protein binding in human plasma; type: ADME, cell-free; details: read-out: PPB (converted)
[24] = Total clearance in rat at 1 mg/kg,iv; type: ADME, organism-based; details: in vivo
[25] = Unbound AUC in rat at 10 mg/kg,po; type: ADME, organism-based; details: in vivo
[26] = Cmax in rat at 10 mg/kg,po; type: ADME, organism-based; parameters: dose 10 mg/kg, route po; details: in vivo
[27] = AUC (0 to infinity) in rat at 10 mg/kg,po; type: ADME, organism-based; parameters: dose 10 mg/kg, route po; details: in vivo
[28] = Oral bioavailability in rat at 10 mg/kg; type: ADME, organism-based; details: in vivo
[29] = Tmax in rat at 10 mg/kg,po; type: ADME, organism-based; details: in vivo
[30] = target: T1, Bromodomain-containing protein 4; experiment: Inhibition of BRD4 BD1 in human Raji cells assessed as reduction of MYC RNA expression after 4 hrs by PCR analysis; type: cell-based
[31] = target: T1, Bromodomain-containing protein 4; experiment: Displacement of biotinylated JQ1 from BRD4 BD1 (unknown origin) incubated for 20 mins by AlphaLISA assay

Compound	IC50 [1]	predicted hepatic clearance [7]	fraction unbound [12]	fraction unbound [14]	EC50 [16]	predicted hepatic clearance (CLH) [17]	predicted hepatic clearance [19]	predicted hepatic clearance [20]	fraction unbound [21]	fraction unbound [23]	other results
Cc1noc2c1-c1ccccc1C(c1ccc(Cl)cc1)=NN2	880 nM	–	–	–	–	–	–	–	–	–	–
COc1cccc2c1C(=O)c1c(O)c3c(c(O)c1C2=O)C[C@@](O)(C(=O)CO)C[C@@H]3O[C@H]1C[C@H](N)[C@H](O)[C@H](C)O1 [DOXORUBICIN]	–	–	–	–	–	–	–	–	–	–	Activity [2]: Non-Toxic; Activity (MV4-11 [3]): Active; Activity (MV4-11 [4]): Active; Activity (MV4-11 [5]): Active
Cc1noc2c1-c1ccccc1C(c1ccc(C#N)cc1)=N[C@H]2CC(N)=O	94 nM	< 14 mL/min/kg	0.13	0.33	220 nM	16 mL/min/kg	29 mL/min/kg	9 mL/min/kg	0.22	0.11	AUC(0-inf) [6]: 5.9 µM·h; Cmax [8]: 1800 nM; Tmax [9]: 49.8 min; bioavailability [10]: 56%; half-life [11]: 39.6 min; fAUC [13]: 2 µM·h; QH [15]: 39%; Vd [18]: 1.2 L/kg; CL free [22]: 65 mL/min/kg; clearance [24]: 21.7 mL/min/kg
Cc1noc2c1-c1ccc(-c3cn(C)cn3)cc1C(c1ccc(Cl)cc1)=N[C@H]2CC(N)=O	11 nM	23 mL/min/kg	0.11	0.14	30 nM	< 10 mL/min/kg	28 mL/min/kg	11 mL/min/kg	0.11	0.14	–
CCNC(=O)C[C@@H]1N=C(c2ccc(Cl)cc2)c2ccccc2-c2c(C)noc21	52 nM	29 mL/min/kg	0.01	0.04	210 nM	42 mL/min/kg	61 mL/min/kg	18 mL/min/kg	0.02	0.02	–
COc1ccc(C2=N[C@@H](CC(N)=O)c3onc(C)c3-c3ccccc32)cc1	48 nM	26 mL/min/kg	0.11	0.21	170 nM	33 mL/min/kg	83 mL/min/kg	8 mL/min/kg	0.14	0.12	–
COc1nccc2c1C(c1ccc(Cl)cc1)=NCc1onc(C)c1-2	440 nM	–	–	–	–	–	–	–	–	–	–
Cc1ccc(C2=N[C@@H](CC(N)=O)c3onc(C)c3-c3ccccc32)cc1	52 nM	29 mL/min/kg	0.07	0.1	170 nM	49 mL/min/kg	78 mL/min/kg	11 mL/min/kg	0.08	0.1	–
COc1ccc2c(c1)C(c1ccc(Cl)cc1)=N[C@@H](CC(N)=O)c1onc(C)c1-2	17 nM	21 mL/min/kg	0.03	0.06	64 nM	35 mL/min/kg	26 mL/min/kg	9 mL/min/kg	0.03	0.05	fAUC [25]: 0.51 µM·h; Cmax [26]: 1600 nM; half-life [11]: 38.4 min; QH [15]: 66%; AUC(0-inf) [27]: 8.5 µM·h; Vd [18]: 1.7 L/kg; bioavailability [28]: 60%; CL free [22]: 617 mL/min/kg; Tmax [29]: 49.8 min; clearance [24]: 36.7 mL/min/kg
Cc1noc2c1-c1cn(C)nc1C(c1ccc(Cl)cc1)=NC2	590 nM	–	–	–	2600 nM	–	–	–	–	–	–
Cc1nsc2c1C(c1ccc(Cl)cc1)=NCc1onc(C)c1-2	> 80000 nM	–	–	–	> 4000 nM	–	–	–	–	–	–
Cc1nnc2n1-c1ccccc1C(c1ccc(Cl)cc1)=NC2	1800 nM	–	–	–	–	–	–	–	–	–	–
Cc1onc2c1-c1ccccc1C(c1ccc(Cl)cc1)=NC2	1300 nM	–	–	–	–	–	–	–	–	–	–
Cc1noc(N)c1-c1ccccc1	20000 nM	–	–	–	–	–	–	–	–	–	–
CNc1ccc2c(n1)C(c1ccc(Cl)cc1)=NCc1onc(C)c1-2	59 nM	–	–	–	440 nM	–	–	–	–	–	–
Cc1noc2c1-c1ccccc1C(c1ccc(Cl)cc1)=N[C@@H]2CC(=O)OC(C)(C)C	> 80000 nM	–	–	–	–	–	–	–	–	–	–
Cc1noc2c1-c1ccccc1C(c1ccc(Cl)cc1)=NC2	–	29 mL/min/kg	0.01	0.01	–	40 mL/min/kg	52 mL/min/kg	15 mL/min/kg	< 0.01	0.01	–
CCNC(=O)NC1N=C(c2ccc(Cl)cc2)c2ccccc2-c2c(C)noc21 (stereo not given)	33 nM	21 mL/min/kg	0.03	0.02	100 nM	29 mL/min/kg	38 mL/min/kg	13 mL/min/kg	0.02	0.03	–
Cc1noc2c1-c1ccccc1C(c1ccccc1)=N[C@H]2CC(N)=O	110 nM	17 mL/min/kg	0.16	0.2	250 nM	28 mL/min/kg	10 mL/min/kg	< 5 mL/min/kg	0.12	0.19	–
Cc1cccc2c1C(c1ccc(Cl)cc1)=N[C@@H](CC(N)=O)c1onc(C)c1-2	13 nM	24 mL/min/kg	0.02	0.04	140 nM	37 mL/min/kg	47 mL/min/kg	11 mL/min/kg	0.02	0.02	AUC(0-inf) [6]: 4.9 µM·h; Cmax [8]: 1200 nM; Tmax [9]: 120 min; bioavailability [10]: 92%; half-life [11]: 59.4 min; fAUC [13]: 0.2 µM·h; QH [15]: 76%; Vd [18]: 2.5 L/kg; CL free [22]: 1050 mL/min/kg; clearance [24]: 41.7 mL/min/kg
Cc1noc2c1-c1ccc(=O)n(C)c1C(c1ccc(Cl)cc1)=NC2	750 nM	–	–	–	2900 nM	–	–	–	–	–	–
Cc1noc2c1-c1ccnc(N)c1C(c1ccc(Cl)cc1)=NC2	90 nM	–	–	–	–	–	–	–	–	–	EC50 [30]: 720 nM
Cc1noc2c1-c1ccc(-c3ccc(N)nc3)cc1C(c1ccc(Cl)cc1)=N[C@H]2CC(N)=O	7 nM	25 mL/min/kg	0.02	0.09	33 nM	34 mL/min/kg	36 mL/min/kg	13 mL/min/kg	0.02	0.04	half-life [11]: 40.8 min; QH [15]: 230%; Vd [18]: 5.4 L/kg; CL free [22]: 1400 mL/min/kg; clearance [24]: 127 mL/min/kg
Cc1noc2c1-c1ccccc1C(c1ccc(Cl)cc1)=N[C@H]2CC(N)C(F)(F)F (stereo not given in full)	11000 nM	27 mL/min/kg	0.01	0.01	> 4000 nM	38 mL/min/kg	41 mL/min/kg	13 mL/min/kg	0.01	0.01	–
Cc1noc2c1-c1c[nH]c(=O)cc1C(c1ccc(Cl)cc1)=NC2	530 nM	–	–	–	1100 nM	–	–	–	–	–	–
COCCNC(=O)C[C@@H]1N=C(c2ccc(Cl)cc2)c2ccccc2-c2c(C)noc21	56 nM	30 mL/min/kg	0.01	0.07	270 nM	45 mL/min/kg	82 mL/min/kg	19 mL/min/kg	0.03	< 0.01	fAUC [25]: 0.084 µM·h; Cmax [26]: 380 nM; half-life [11]: 72 min; QH [15]: 66%; AUC(0-inf) [27]: 1.2 µM·h; Vd [18]: 1.8 L/kg; bioavailability [28]: 11%; CL free [22]: 517 mL/min/kg; Tmax [29]: 40.2 min; clearance [24]: 36.7 mL/min/kg
Cc1noc2c1-c1ccccc1C(c1ccc(Cl)cc1)=N[C@H]2CC(=O)OC(C)(C)C	–	–	–	–	–	–	–	–	–	–	IC50 [31]: 580 nM
Cc1noc2c1-c1ccccc1C(c1ccc(Cl)cc1)=NC2C(N)=O (stereo not given)	15000 nM	29 mL/min/kg	0.01	–	4000 nM	27 mL/min/kg	32 mL/min/kg	20 mL/min/kg	0.02	0.02	–
